Experimental findings from ChEMBL document CHEMBL1139044, “Design and synthesis of furoxan-based nitric oxide-releasing glucocorticoid derivatives with potent anti-inflammatory activity and improved safety” (2007) are described below.

Assay [1] concerns Mus musculus. In words: Antiinflammatory activity in mouse assessed as inhibition of xylene induced ear edema. In kind it is functional, organism-based.
For assay [2], the system named is Rattus norvegicus. The experiment in a line: Anti-acute-inflammatory activity in rat assessed as carrageenan induced paw edema volume at 23.2 mg/kg after 1 hr. The format is functional. A digest of the protocol:
(§1)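 Rats, n = 8 per group, with CMC-Na as the vehicle control. Paw swelling was induced with carrageenan, and edema volume (ml) was recorded hourly from 1 to 6 h. Significance was tested against the CMC-Na group.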

For assay [3], the system named is Rattus norvegicus. In words: Anti-acute-inflammatory activity in rat assessed as carrageenan induced paw edema volume at 23.2 mg/kg after 2 hrs. The format is functional. The essentials: as §1
Assay [4] relates to Rattus norvegicus. The experiment in a line: Anti-acute-inflammatory activity in rat assessed as carrageenan induced paw edema volume at 23.2 mg/kg after 3 hrs. In kind it is functional. The essentials: as §1
Assay [5] relates to Rattus norvegicus. In words: Anti-acute-inflammatory activity in rat assessed as carrageenan induced paw edema volume at 23.2 mg/kg after 4 hrs. The format is functional. The essentials: as §1
Assay [6] deals with Rattus norvegicus. In words: Anti-acute-inflammatory activity in rat assessed as carrageenan induced paw edema volume at 23.2 mg/kg after 5 hrs. In kind it is functional. The essentials: as §1
The test system of assay [7] is Rattus norvegicus. The experiment in a line: Anti-acute-inflammatory activity in rat assessed as carrageenan induced paw edema volume at 23.2 mg/kg after 6 hrs. In kind it is functional. A digest of the protocol: as §1
Assay [8] concerns Rattus norvegicus. The experiment in a line: Anti-acute-inflammatory activity in rat assessed as carrageenan induced paw edema volume at 46.4 mg/kg after 1 hr. In kind it is functional. A digest of the protocol: as §1
The subject of assay [9] is Rattus norvegicus. The experiment in a line: Anti-acute-inflammatory activity in rat assessed as carrageenan induced paw edema volume at 46.4 mg/kg after 2 hrs. The format is functional. A digest of the protocol: as §1
In assay [10] the test system is Rattus norvegicus. In words: Anti-acute-inflammatory activity in rat assessed as carrageenan induced paw edema volume at 46.4 mg/kg after 3 hrs. The format is functional. A digest of the protocol:
as §1

In assay [11] the test system is Rattus norvegicus. In words: Anti-acute-inflammatory activity in rat assessed as carrageenan induced paw edema volume at 46.4 mg/kg after 4 hrs. The format is functional. The essentials:
as §1

In assay [12] the test system is Rattus norvegicus. The experiment in a line: Anti-acute-inflammatory activity in rat assessed as carrageenan induced paw edema volume at 46.4 mg/kg after 5 hrs. In kind it is functional. The essentials: as §1
Assay [13] deals with Rattus norvegicus. In words: Anti-acute-inflammatory activity in rat assessed as carrageenan induced paw edema volume at 46.4 mg/kg after 6 hrs. The format is functional. A digest of the protocol: as §1
In assay [14] the test system is Rattus norvegicus. The experiment in a line: Anti-acute-inflammatory activity in rat assessed as carrageenan induced paw edema volume at 92.9 mg/kg after 1 hr. In kind it is functional. The essentials:
as §1

For assay [15], the system named is Rattus norvegicus. The experiment in a line: Anti-acute-inflammatory activity in rat assessed as carrageenan induced paw edema volume at 92.9 mg/kg after 2 hrs. In kind it is functional. The essentials:
as §1

Assay [16] relates to Rattus norvegicus. In words: Anti-acute-inflammatory activity in rat assessed as carrageenan induced paw edema volume at 92.9 mg/kg after 3 hrs. The format is functional. The essentials: as §1
The test system of assay [17] is Rattus norvegicus. In words: Anti-acute-inflammatory activity in rat assessed as carrageenan induced paw edema volume at 92.9 mg/kg after 4 hrs. In kind it is functional. The essentials: as §1
Assay [18] has as its system Rattus norvegicus. In words: Anti-acute-inflammatory activity in rat assessed as carrageenan induced paw edema volume at 92.9 mg/kg after 5 hrs. In kind it is functional. A digest of the protocol:
as §1

Assay [19] concerns Rattus norvegicus. In words: Anti-acute-inflammatory activity in rat assessed as carrageenan induced paw edema volume at 92.9 mg/kg after 6 hrs. The format is functional. A digest of the protocol:
as §1

The species named for assay [20] is Rattus norvegicus. In words: Anti-subacute-inflammatory activity in rat assessed as inhibition cotton pellet induced granuloma formation. In kind it is functional, organism-based.
The species entered for assay [21] is Rattus norvegicus. The experiment in a line: Antiinflammatory activity in rat assessed as inhibition of Freund's adjuvant induced arthritis. The format is functional, organism-based.
Assay [22] deals with Osteoblast. The experiment in a line: Effect on alkaline phosphatase activity per 100 ml in SD mouse osteoblasts at 10 umol/L after 48 hrs […]. In kind it is functional.
Assay [23] relates to Mus musculus. The experiment in a line: Antihypertension activity in SD mouse assessed as systolic arterial pressure at 92.9 mg/kg for 3 weeks. The format is functional, Artery. A digest of the protocol: (§2)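 Animals were assigned to groups (n = 10) and dosed for 3 weeks, with CMC-Na as the vehicle group. Systolic pressure, diastolic pressure and heart rate were recorded 1 h after the last dose using a multi-channel tail-artery blood pressure system.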

Assay [24] relates to Mus musculus. The experiment in a line: Antihypertension activity in SD mouse assessed as diastolic arterial pressure at 92.9 mg/kg for 3 weeks. The format is functional, Artery. The essentials: as §2
The subject of assay [25] is Mus musculus. The experiment in a line: Antihypertension activity in SD mouse assessed as heart rate at 92.9 mg/kg for 3 weeks. In kind it is functional. A digest of the protocol:
as §2

In assay [26] the test system is Mus musculus. In words: Nitric oxide level in SD mouse serum at 92.9 mg/kg for 3 weeks by nitrate reductase assay. In kind it is functional. A digest of the protocol: (§3)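 Animals were dosed for 3 weeks (n = 10) with a CMC-Na vehicle group. After the blood pressure readings, […] was drawn from the femoral artery and serum NO (µmol/L) was determined by nitrate reductase assay.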

Assay [27] deals with Mus musculus. In words: Antihypertension activity in SD mouse assessed as systolic arterial pressure at 31 mg/kg for 3 weeks. The format is functional, Artery. The essentials:
as §2

Assay [28] relates to Mus musculus. In words: Antihypertension activity in SD mouse assessed as diastolic arterial pressure at 31 mg/kg for 3 weeks. In kind it is functional, Artery. A digest of the protocol:
as §2

Assay [29] concerns Mus musculus. The experiment in a line: Antihypertension activity in SD mouse assessed as heart rate at 31 mg/kg for 3 weeks. The format is functional. A digest of the protocol:
as §2

For assay [30], the system named is Mus musculus. In words: Nitric oxide level in SD mouse serum at 31 mg/kg for 3 weeks by nitrate reductase assay. The format is functional. The essentials:
as §3

Assay [31] relates to Osteoblast. The experiment in a line: Effect on alkaline phosphatase activity per 100 ml in SD mouse osteoblasts at 1 nmol/L after 48 hrs […]. The format is functional.
Assay [32] concerns Osteoblast. The experiment in a line: Effect on alkaline phosphatase activity per 100 ml in SD mouse osteoblasts at 1 pmol/L after 48 hrs […]. The format is functional.
Assay [33] has as its system Osteoblast. The experiment in a line: Effect on alkaline phosphatase activity per 100 ml in SD mouse osteoblasts at 0.1 pmol/L after 48 hrs […].
The test system of assay [34] is Rattus norvegicus. In words: Anti-acute-inflammatory activity in rat assessed as carrageenan induced paw edema volume at 21.7 mg/kg after 1 hr. In kind it is functional. The essentials: as §1
The test system of assay [35] is Rattus norvegicus. The experiment in a line: Anti-acute-inflammatory activity in rat assessed as carrageenan induced paw edema volume at 21.7 mg/kg after 2 hrs. The format is functional. A digest of the protocol:
as §1

The subject of assay [36] is Rattus norvegicus. The experiment in a line: Anti-acute-inflammatory activity in rat assessed as carrageenan induced paw edema volume at 21.7 mg/kg after 3 hrs. The format is functional. A digest of the protocol: as §1
The test system of assay [37] is Rattus norvegicus. In words: Anti-acute-inflammatory activity in rat assessed as carrageenan induced paw edema volume at 21.7 mg/kg after 4 hrs. The format is functional. The essentials:
as §1

Assay [38] relates to Rattus norvegicus. The experiment in a line: Anti-acute-inflammatory activity in rat assessed as carrageenan induced paw edema volume at 21.7 mg/kg after 5 hrs. In kind it is functional. A digest of the protocol: as §1
Assay [39] deals with Rattus norvegicus. In words: Anti-acute-inflammatory activity in rat assessed as carrageenan induced paw edema volume at 21.7 mg/kg after 6 hrs. The format is functional. The essentials:
as §1

The subject of assay [40] is Osteoclast. The experiment in a line: Inhibition of survival rate of SD mouse osteoclasts at 10 umol/L after 48 hrs by TRAP assay. In kind it is functional, cell-based.
The test system of assay [41] is Osteoclast. In words: Increase in survival rate of SD mouse osteoclasts at 10 pmol/L to 100 nmol/L after 48 hrs by TRAP assay. In kind it is functional, cell-based.
In assay [42] the test system is Osteoclast. The experiment in a line: Inhibition of survival rate of SD mouse osteoclasts at 100 nmol/L to 10 umol/L after 48 hrs by TRAP assay. In kind it is functional, cell-based.
The subject of assay [43] is Rattus norvegicus. The experiment in a line: Antihypertension activity in SD rat assessed as heart rate at 43.4 mg/kg for 3 weeks.
Assay [44] deals with Rattus norvegicus. In words: Nitric oxide level in SD rat serum at 43.4 mg/kg for 3 weeks by nitrate reductase assay.
In assay [45] the test system is Rattus norvegicus. In words: Antihypertension activity in SD rat assessed as systolic arterial pressure at 43.4 mg/kg for 3 weeks.
Assay [46] relates to Rattus norvegicus. In words: Antihypertension activity in SD rat assessed as diastolic arterial pressure at 43.4 mg/kg for 3 weeks.

Calls of active or inactive are those of the source. The rule behind the calls is not given here.

`C[C@]12CCC(=O)C=C1CC[C@@H]1[C@@H]2[C@@H](O)C[C@@]2(C)[C@H]1CC[C@]2(O)C(=O)COC(=O)CCC(=O)OCCOCCOc1no[n+]([O-])c1S(=O)(=O)c1ccccc1`: the outcome in the assay with Mus musculus [1] and in the assay listed under Rattus norvegicus [21] was Active. Moreover, the Activity with Rattus norvegicus [2] is 0.1 mL; in the assay with Rattus norvegicus [3], 0.39 mL; in the assay on Rattus norvegicus [4], 0.74 mL; with Rattus norvegicus [5] it was 0.99 mL; with Rattus norvegicus [6] it was 1.12 mL; in the assay with Rattus norvegicus [7], 1.07 mL. In addition, the Activity in the assay on Rattus norvegicus [8] worked out at 0.13 mL; in the assay on Rattus norvegicus [9], 0.24 mL; in the assay on Rattus norvegicus [10] it was 0.56 mL; in the assay with Rattus norvegicus [11] it was 0.94 mL; with Rattus norvegicus [12] it was 0.95 mL; with Rattus norvegicus [13] it was 0.92 mL. The Activity with Rattus norvegicus [14] came out at 0.12 mL; with Rattus norvegicus [15], 0.22 mL; in the assay with Rattus norvegicus [16] it was 0.41 mL; with Rattus norvegicus [17], 0.65 mL; in the assay with Rattus norvegicus [18], 0.8 mL; in the assay on Rattus norvegicus [19] it was 0.81 mL. The Activity entry in the assay listed under Rattus norvegicus [20] is “Dose-dependent effect”; in the assay on Osteoblast [22] it was 1.54 U; in the assay with Mus musculus [23], 137.8 mmHg; in the assay on Mus musculus [24] it was 86.9 mmHg; in the assay on Mus musculus [25] it was 379.3; in the assay on Mus musculus [26], 40.9 µmol/L. Further, the Activity in the assay on Mus musculus [27] was 144.5 mmHg; in the assay on Mus musculus [28] it was 97.8 mmHg; in the assay on Mus musculus [29], 360.3; with Mus musculus [30], 31 µmol/L; in the assay on Osteoblast [31] it was 2.97 U; in the assay on Osteoblast [32], 2.24 U. In the assay with Osteoblast [33], this molecule showed an Activity of 1.89 U.

`C[C@]12CCC(=O)C=C1CC[C@@H]1[C@@H]2[C@@H](O)C[C@@]2(C)[C@H]1CC[C@]2(O)C(=O)COC(=O)CCC(=O)OCCCCOc1no[n+]([O-])c1S(=O)(=O)c1ccccc1`: the outcome in the assay with Mus musculus [1] was Active.

In the case of `C[C@]12CCC(=O)C=C1CC[C@@H]1[C@@H]2[C@@H](O)C[C@@]2(C)[C@H]1CC[C@]2(O)C(=O)CO` [HYDROCORTISONE], the Activity in the assay on Rattus norvegicus [34] came out at 0.15 mL; in the assay with Rattus norvegicus [35], 0.25 mL; in the assay with Rattus norvegicus [36], 0.54 mL; with Rattus norvegicus [37] it was 0.85 mL; in the assay with Rattus norvegicus [38], 0.98 mL; with Rattus norvegicus [39] it was 1.02 mL. Besides, the Activity with Osteoblast [22] was 2.26 U; in the assay with Osteoblast [31], 2.66 U; with Osteoblast [32] it was 2.69 U; with Rattus norvegicus [43], 365.2; with Rattus norvegicus [44], 28 µmol/L; with Rattus norvegicus [45], 156.7 mmHg. Besides, the Activity in the assay with Rattus norvegicus [46] is 109.6 mmHg; with Osteoblast [33], 2.07 U. The outcome in the assay on Osteoclast [40], with Osteoclast [41] and in the assay on Osteoclast [42] was Active.

As to `CC(CCOc1no[n+]([O-])c1S(=O)(=O)c1ccccc1)OC(=O)CCC(=O)OCC(=O)[C@@]1(O)CC[C@H]2[C@@H]3CCC4=CC(=O)CC[C@]4(C)[C@H]3[C@@H](O)C[C@@]21C` (some centres not stated), the result with Mus musculus [1] was Active.
